From paper PMC3166626 (Nature immunology, 2010)
“Also recorded” adds a separate entry of the source.

Legend:
T cell clone BDC-2.5 = experiment: IFN-γ response of T cell clone BDC-2.5; assay type: cell-based, NOD mouse; conditions: ChgA-derived peptides 5–500 μM; two experiments, single measurements (Fig. 6a,c)
In short: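 Cultures held 2 × 10⁴ BDC-2.5 T cells and 2.5 × 10⁴ NOD peritoneal exudate cells as I-A^g7 APCs. Chromogranin A-derived peptides were added at 5–500 μM. Controls were beta cell tumor membrane preparation, a positive mimotope peptide and an irrelevant moth cytochrome c peptide. IFN-γ was measured by specific ELISA. Two experiments, single measurement per concentration. Stimulatory capacity was calculated relative to the reference peptide.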

I-A^g7 = experiment: Peptide binding to I-A^g7; set-up: species or system NOD mouse; conditions: inhibition of bio-pHEL (11 μM) binding to soluble I-A^g7, pH 5.6, overnight, 21°C, ELISA; average of two experiments (Fig. 6b,c)
In short: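 Soluble I-A^g7 carrying covalently linked pHEL, thrombin-treated to cleave the peptide linker. Diluted in PBS, captured on OX6-coated wells, washed. Bound probe detected with alkaline phosphatase–Extravidin and […]. Controls: mimotope peptide (positive), I-E^k-binding moth cytochrome c peptide (negative). Reported as percent of uninhibited probe binding.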

BDC T cell clones [1] = experiment: In vitro activation of the BDC T cell clones; assay type: cell-based, NOD mouse
In short: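 The three BDC clones (2 × 10⁴ responder cells each) were cultured with 2.5 × 10⁴ NOD peritoneal exudate cells as APCs. Soluble synthetic test peptides were titrated alongside a mimotope peptide and beta cell tumor membrane preparation as the control antigen. IFN-γ (ng/ml) was measured by specific ELISA. At least two separate experiments, single measurement at each peptide concentration.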

BDC T cell clones [2] = conditions: presented in the context of I-A^g7; cited from earlier work

Substance | Stimulatory activity on BDC-2.5 (IFN-γ response) (T cell clone BDC-2.5) | Binding to I-A^g7 (I-A^g7) | also measured
ED9: WD5 extended by the same 4 amino acids at the N-terminus (EDKRWSRMD) | failed to stimulate BDC-2.5 | did not bind to I-A^g7 | –
EE18: WE14 extended by 4 amino acids at the N-terminus (EDKRWSRMDQLAKELTAE) | eliminated the BDC-2.5 response | no effect on I-A^g7 binding | –
RLGLWVRME [pS3] | – | – | Potency in activating the BDC clones relative to WE14 (BDC T cell clones [1]; pS3 vs synthetic WE14): at least 1000 fold
WA8: C-terminal truncation of WE14 (WSRMDQLA) | decreasing stimulatory activity | – | –
WL11: WE14 truncated by 3 C-terminal amino acids (WSRMDQLAKEL) | decreasing stimulatory activity | reduced binding to a level indistinguishable from the negative control peptide | –
WSRMD [WD5] | lacked any stimulatory activity | – | –
WSRMDQLAKELTAE [WE14] | – | bound to I-A^g7, although not nearly as well as the pS3 mimotope; also recorded: bound I-A^g7 | Activation of the BDC T cell clones (BDC T cell clones [1]; in vitro, presented by I-A^g7 APCs): activated the ChgA-specific T cell clones in vitro; also recorded: potently stimulated all three of the BDC clones; also recorded: the clones were activated; Potency relative to beta cell (tumor) antigen preparation (BDC T cell clones [1]; synthetic WE14 vs β-Mem): considerably less potent than the antigen preparation from the beta cell adenoma tumor
insulin: insulin, to which the BDC clones are not responsive | – | – | Response of BDC clones in vitro (BDC T cell clones [2]): not responsive
